From ChEMBL document CHEMBL1139054, “Indanylacetic acid derivatives carrying aryl-pyridyl and aryl-pyrimidinyl tail groups--new classes of PPAR gamma/delta and PPAR alpha/gamma/delta agonists” (Bioorg Med Chem Lett, 2007)
The source made the active and inactive calls. The rule behind the calls is not given here.

Columns and labels:
[1] = target: T1, Peroxisome proliferator-activated receptor gamma (Mus musculus, UniProt P37238); assay: Agonist activity at PPARgamma in mouse 3T3-L1 cells by IRBA; assay type: functional, cell-based
T1 sequence (P37238 whole entry): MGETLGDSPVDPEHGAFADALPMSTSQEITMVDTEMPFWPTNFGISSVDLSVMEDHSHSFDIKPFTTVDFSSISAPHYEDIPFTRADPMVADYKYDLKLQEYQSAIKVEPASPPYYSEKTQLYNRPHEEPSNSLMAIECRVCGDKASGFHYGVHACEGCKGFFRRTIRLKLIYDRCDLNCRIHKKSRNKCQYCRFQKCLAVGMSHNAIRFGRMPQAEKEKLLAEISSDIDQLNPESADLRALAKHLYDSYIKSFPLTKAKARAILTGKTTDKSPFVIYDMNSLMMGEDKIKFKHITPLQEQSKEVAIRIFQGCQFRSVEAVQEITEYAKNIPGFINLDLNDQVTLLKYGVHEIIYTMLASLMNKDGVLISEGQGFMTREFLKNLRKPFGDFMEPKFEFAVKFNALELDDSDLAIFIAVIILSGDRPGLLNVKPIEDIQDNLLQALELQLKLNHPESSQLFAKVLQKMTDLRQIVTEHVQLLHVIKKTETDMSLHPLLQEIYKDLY

[2] = target: T2, Peroxisome proliferator-activated receptor alpha (Homo sapiens, UniProt Q07869); assay: Agonist activity at human PPARalpha by FRET assay; assay type: functional
T2 sequence (Q07869 whole entry): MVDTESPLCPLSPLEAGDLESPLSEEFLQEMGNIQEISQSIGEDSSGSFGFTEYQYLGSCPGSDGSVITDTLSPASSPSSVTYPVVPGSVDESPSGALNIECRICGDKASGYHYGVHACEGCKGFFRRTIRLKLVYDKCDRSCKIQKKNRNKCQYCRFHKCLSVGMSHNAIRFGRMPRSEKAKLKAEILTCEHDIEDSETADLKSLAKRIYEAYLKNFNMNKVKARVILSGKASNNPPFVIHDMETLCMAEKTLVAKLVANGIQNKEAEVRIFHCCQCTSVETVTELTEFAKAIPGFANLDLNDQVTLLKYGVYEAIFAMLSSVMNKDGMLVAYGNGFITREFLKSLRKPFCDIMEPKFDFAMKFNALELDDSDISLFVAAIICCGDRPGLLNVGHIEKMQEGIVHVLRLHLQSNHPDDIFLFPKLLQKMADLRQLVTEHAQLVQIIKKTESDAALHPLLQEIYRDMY
How it was run: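 Human PPARα ligand-binding domain (GST-tagged) incubated with compound, europium-labeled anti-GST antibody, biotinylated coactivator-binding peptide and streptavidin-APC. FRET read at excitation 340 nm, emission 615 and […]. Means of at least two experiments.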

[3] = target: T3, Peroxisome proliferator-activated receptor delta (Homo sapiens, UniProt Q03181); assay: Agonist activity at human PPARdelta by FRET assay; assay type: functional
T3 sequence (Q03181 whole entry): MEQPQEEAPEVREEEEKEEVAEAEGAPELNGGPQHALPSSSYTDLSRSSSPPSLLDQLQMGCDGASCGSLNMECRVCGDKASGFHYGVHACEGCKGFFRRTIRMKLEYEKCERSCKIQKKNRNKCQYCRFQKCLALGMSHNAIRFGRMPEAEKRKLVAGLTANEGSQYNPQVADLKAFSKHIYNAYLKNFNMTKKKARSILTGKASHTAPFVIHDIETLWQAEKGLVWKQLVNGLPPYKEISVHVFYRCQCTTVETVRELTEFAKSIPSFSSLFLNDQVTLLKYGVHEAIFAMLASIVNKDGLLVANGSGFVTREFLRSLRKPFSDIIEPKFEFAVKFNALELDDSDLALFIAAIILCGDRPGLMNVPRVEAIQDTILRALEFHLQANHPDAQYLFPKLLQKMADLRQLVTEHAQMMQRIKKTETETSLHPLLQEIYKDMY

[4] = target: T3, Peroxisome proliferator-activated receptor delta; assay: Activity at human PPARdelta expressed in CV1 cells by GAL4 transactivation assay; assay type: cell-based, CV-1
How it was run: (§1)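 GAL4 transactivation in CV-1 cells (2.8 × 10⁴ per well, grown overnight in 10% FBS medium). Cells transiently transfected (Lipofectamine/Plus) with Gal4/PPAR-LBD fusion, UAS/firefly luciferase and Renilla luciferase plasmids. After overnight culture in charcoal/dextran-treated 10% FBS medium, compound added for 24 h. Dual luciferase read-out; EC50 from dose–response curve; means of at least two experiments.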

Mus musculus [5] = assay: Reduction of plasma glucose level in orally dosed db/db mouse after 7 days; assay type: functional; settings: po, 168 h
How it was run: (§2)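 Female db/db mice grouped by equal mean plasma glucose, then given compound orally once daily for 7 days in 0.5% methylcellulose in water; fed ad libitum. Plasma glucose measured about 24 h after the last dose. Percent change from drug = ((Tf/Ti)/(Vf/Vi) − 1) × 100, correcting for vehicle-group change.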

Mus musculus [6] = assay: Reduction of triglycerides level in hApoA1 mouse at 30 mg/kg, po after 10 days; parameters: scale not given: the % may be the effect or the level left
Rattus norvegicus [7] = assay: Reduction of glucose level in Zucker fa/fa rat at 10 mg/kg after 10 days; assay type: functional, organism-based; parameters: dose 10 mg/kg
Mus musculus [8] = assay: Reduction of plasma glucose level in db/db mouse at 10 mg/kg, po after 7 days; assay type: functional, organism-based; parameters: dose 10 mg/kg; how it was run: as §2
[9] = target: T2, Peroxisome proliferator-activated receptor alpha; assay: Activity at human PPARalpha expressed in CV1 cells by GAL4 transactivation assay; assay type: cell-based, CV-1; how it was run: as §1
[10] = Half life in rat at 3 mg/kg, po; assay type: ADME, organism-based; parameters: dose 3 mg/kg, route oral; settings: in vivo
Rattus norvegicus [11] = assay: AUC in rat at 3 mg/kg, po; assay type: ADME, organism-based, Plasma; parameters: dose 3 mg/kg, route oral; settings: in vivo
[12] = Cmax in rat at 3 mg/kg, po and 3 mg/kg, iv; assay type: ADME, organism-based; settings: in vivo
[13] = target: T4, Peroxisome proliferator-activated receptor delta (Mus musculus, UniProt P35396); assay: Activity at mouse PPARdelta expressed in CV1 cells by GAL4 transactivation assay; assay type: cell-based, CV-1; how it was run: as §1
T4 sequence (P35396 whole entry): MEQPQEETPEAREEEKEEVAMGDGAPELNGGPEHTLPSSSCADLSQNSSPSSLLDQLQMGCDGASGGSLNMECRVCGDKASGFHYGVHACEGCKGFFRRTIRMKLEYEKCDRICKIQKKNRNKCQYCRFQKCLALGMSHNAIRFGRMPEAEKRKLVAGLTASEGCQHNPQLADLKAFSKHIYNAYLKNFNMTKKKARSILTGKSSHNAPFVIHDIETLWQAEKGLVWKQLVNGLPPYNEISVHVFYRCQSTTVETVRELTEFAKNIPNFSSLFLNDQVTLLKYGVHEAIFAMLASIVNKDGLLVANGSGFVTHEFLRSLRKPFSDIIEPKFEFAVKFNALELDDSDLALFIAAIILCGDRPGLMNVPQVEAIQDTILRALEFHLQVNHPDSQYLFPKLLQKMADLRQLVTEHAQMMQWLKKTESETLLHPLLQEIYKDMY

[14] = Bioavailability in rat at 3 mg/kg, po; assay type: ADME, organism-based; settings: in vivo
Mus musculus [15] = assay: Increase in HDL-cholesterol level in hApoA1 mouse at 30 mg/kg, po after 10 days
[16] = target: T5, Peroxisome proliferator-activated receptor alpha (Mus musculus, UniProt P23204); assay: Activity at mouse PPARalpha expressed in CV1 cells by GAL4 transactivation assay; assay type: cell-based, CV-1; how it was run: as §1
T5 sequence (P23204 whole entry): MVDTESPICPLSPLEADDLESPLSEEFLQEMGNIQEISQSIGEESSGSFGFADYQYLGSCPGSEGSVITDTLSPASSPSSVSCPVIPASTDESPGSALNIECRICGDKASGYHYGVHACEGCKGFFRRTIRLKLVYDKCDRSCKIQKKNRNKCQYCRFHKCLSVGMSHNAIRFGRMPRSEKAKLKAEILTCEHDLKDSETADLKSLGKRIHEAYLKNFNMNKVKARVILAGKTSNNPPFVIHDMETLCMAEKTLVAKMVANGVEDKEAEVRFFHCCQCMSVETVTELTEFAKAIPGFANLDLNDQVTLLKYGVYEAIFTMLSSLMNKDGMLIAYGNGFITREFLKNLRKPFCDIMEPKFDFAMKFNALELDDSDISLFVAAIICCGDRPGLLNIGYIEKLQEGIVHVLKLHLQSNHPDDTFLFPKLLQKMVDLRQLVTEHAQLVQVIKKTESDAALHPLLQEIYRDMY

SMILES	EC50 [1] [nM]	EC50 [2] [nM]	EC50 [3] [nM]	also measured
Cc1cnc(-c2ccc(F)cc2)nc1N(C)CCCOc1ccc2c(c1)CC[C@H]2CC(=O)O	860	2120	7	
CCc1ccc(-c2ncc(CC)c(N(C)CCCOc3ccc4c(c3)CC[C@H]4CC(=O)O)n2)cc1	950	120	2	
Cc1ccc(-c2ncc(C)c(N(C)CCCOc3ccc4c(c3)CC[C@H]4CC(=O)O)n2)cc1	780	1150	9	
CCc1ccc(-c2nc(C)cc(N(C)CCCOc3ccc4c(c3)CC[C@H]4CC(=O)O)n2)cc1	600	920	11	
Cc1cnc(-c2ccc(Cl)cc2)nc1N(C)CCCOc1ccc2c(c1)CC[C@H]2CC(=O)O	2800	1130	7	
CCOc1cccc(-c2ncc(C)c(N(C)CCCOc3ccc4c(c3)CC[C@H]4CC(=O)O)n2)c1	6930	3540	7	
Cc1cnc(-c2cccc(Cl)c2)nc1N(C)CCCOc1ccc2c(c1)CC[C@H]2CC(=O)O	582	2370	23	
CCc1csc(-c2ccc(OCCCOc3ccc4c(c3)CC[C@H]4CC(=O)O)nc2)n1	264	421	3	
CC(=O)c1sc(-c2ccc(OCCCOc3ccc4c(c3)CC[C@H]4CC(=O)O)nc2)nc1C	35	1390	9	IC50 [4]: 56 nM; ED50 (Mus musculus [5]): 6.7 mg/kg; Activity (Mus musculus [6]): -32%; Activity (Rattus norvegicus [7]): Active; Activity (Mus musculus [8]): Active; IC50 [9]: > 6000 nM; half-life [10]: 5 h; AUC (Rattus norvegicus [11]): 26 µM·h; Cmax [12]: 2800 nM; IC50 [13]: 1390 nM; bioavailability [14]: 48%; Activity (Mus musculus [15]): 22%
CCc1ccc(-c2ncc(C)c(N(C)CCCOc3ccc4c(c3)CC[C@H]4CC(=O)O)n2)cc1	145	200	10	IC50 [4]: 30 nM; IC50 [9]: 175 nM; IC50 [16]: 670 nM; IC50 [13]: 370 nM
Cc1cccc(-c2ncc(C)c(N(C)CCCOc3ccc4c(c3)CC[C@H]4CC(=O)O)n2)c1	670	4390	41	
Cc1cnc(-c2ccc(C(C)C)cc2)nc1N(C)CCCOc1ccc2c(c1)CC[C@H]2CC(=O)O	29	990	34	IC50 [4]: 49 nM; IC50 [9]: 237 nM; IC50 [16]: 2530 nM; IC50 [13]: 610 nM
Cc1cnc(-c2ccc(C(C)(C)C)cc2)nc1N(C)CCCOc1ccc2c(c1)CC[C@H]2CC(=O)O	156	641	28	
CCOc1csc(-c2ccc(OCCCOc3ccc4c(c3)CC[C@H]4CC(=O)O)nc2)n1	411	807	3	
CCc1ccc(-c2ncc(F)c(N(C)CCCOc3ccc4c(c3)CC[C@H]4CC(=O)O)n2)cc1	360	425	16	
CCc1ccc(-c2nccc(N(C)CCCOc3ccc4c(c3)CC[C@H]4CC(=O)O)n2)cc1	800	565	25	
COc1ccc(-c2ncc(C)c(N(C)CCCOc3ccc4c(c3)CC[C@H]4CC(=O)O)n2)cc1	7010	1390	12	
CCOc1ccc(-c2ncc(C)c(N(C)CCCOc3ccc4c(c3)CC[C@H]4CC(=O)O)n2)cc1	161	3090	58	
CC(=O)c1ccc(-c2ncc(C)c(N(C)CCCOc3ccc4c(c3)CC[C@H]4CC(=O)O)n2)cc1	237	6550	83	
Cc1cnc(-c2ccccc2)nc1N(C)CCCOc1ccc2c(c1)CC[C@H]2CC(=O)O	678	6610	24	
Cc1nc(-c2ccc(OCCCOc3ccc4c(c3)CC[C@H]4CC(=O)O)nc2)sc1C	511	6780	5	
